Test [1] in a line: Cytotoxicity against human U87 cells assessed as growth inhibition after 72 hrs by MTT assay. To be noted: U-87 MG. The class given is functional, U-87MG ATCC. In a few lines: (§1)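 Cells in logarithmic growth kept in DMEM with 10% FBS, 10 mM sodium bicarbonate, penicillin 100 IU/mL, glutamine 4 mM, at 37 °C under 5% CO2. Plated in duplicate at 2500–4000 cells/well. Compound (30 mM DMSO stock) added 24 h after plating. MTT read at 540 nm after 72 h exposure.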
On the technique in general: Tetrazolium assays rely on reduction of a dye to a coloured formazan, in cell work by metabolically active cells.

Test [2] is described as follows: Cytotoxicity against mouse SMA cells assessed as growth inhibition after 72 hrs by MTT assay. It is filed as functional. In a few lines: as §1
Test [3] can be described thus: Cytotoxicity against human SJ-G2 cells assessed as growth inhibition after 72 hrs by MTT assay. The class given is functional. As to conditions: SJ-G2, 72 h. In a few lines: as §1
A short description of test [4]: Cytotoxicity against human MIA cells assessed as growth inhibition after 72 hrs by MTT assay. It is filed as functional. The gist of the method: as §1
Test [5] in a line: Cytotoxicity against human BE(2)-C cells assessed as growth inhibition after 72 hrs by MTT assay. The class given is functional. The gist of the method:
as §1

Test [6] concerns DU-145. The test can be described thus: Cytotoxicity against human DU145 cells assessed as growth inhibition after 72 hrs by MTT assay. It is filed as functional. As to conditions: DU-145, 72 h. The gist of the method:
as §1

Test [7] can be described thus: Cytotoxicity against human H460 cells assessed as growth inhibition after 72 hrs by MTT assay. The class given is functional. To be noted: NCI-H460, 72 h. In a few lines:
as §1

For test [8], the system named is A-431. Nature of the test: Cytotoxicity against human A431 cells assessed as growth inhibition after 72 hrs by MTT assay. To be noted: A-431, 72 h. The class given is functional. In a few lines: as §1
For test [9], the system named is A2780. The test can be described thus: Cytotoxicity against human A2780 cells assessed as growth inhibition after 72 hrs by MTT assay. To be noted: A2780, 72 h. The class given is functional. The gist of the method: as §1
Test [10] has as its system MCF7. Nature of the test: Cytotoxicity against human MCF7 cells assessed as growth inhibition after 72 hrs by MTT assay. As to conditions: MCF7, 72 h. The class given is functional. In a few lines: as §1
For test [11], the system named is SW480. The test can be described thus: Cytotoxicity against human SW480 cells assessed as growth inhibition after 72 hrs by MTT assay. As to conditions: SW480, 72 h. It is filed as functional. In a few lines:
as §1

In test [12] the test system is HT-29. Nature of the test: Cytotoxicity against human HT-29 cells assessed as growth inhibition after 72 hrs by MTT assay. As to conditions: HT-29, 72 h. The class given is functional. In a few lines:
as §1

The nature of test [13]: Cytotoxicity against human U87 cells assessed as growth inhibition at 25 uM after 72 hrs by MTT assay relative to control. It is filed as functional, U-87MG ATCC. To be noted: U-87 MG, read-out: GI. The gist of the method: as §1
A short description of test [14]: Cytotoxicity against mouse SMA cells assessed as growth inhibition at 25 uM after 72 hrs by MTT assay relative to control. The class given is functional. As to conditions: read-out: GI. The gist of the method:
as §1

Test [15] in a line: Cytotoxicity against human MIA cells assessed as growth inhibition at 25 uM after 72 hrs by MTT assay relative to control. It is filed as functional. As to conditions: read-out: GI. The gist of the method:
as §1

Test [16] is described as follows: Cytotoxicity against human SJ-G2 cells assessed as growth inhibition at 25 uM after 72 hrs by MTT assay relative to control. It is filed as functional. As to conditions: SJ-G2, 72 h, read-out: GI. In a few lines: as §1
The nature of test [17]: Cytotoxicity against human BE(2)-C cells assessed as growth inhibition at 25 uM after 72 hrs by MTT assay relative to control. The class given is functional. To be noted: read-out: GI. In a few lines:
as §1

The test system of test [18] is DU-145. The test can be described thus: Cytotoxicity against human DU145 cells assessed as growth inhibition at 25 uM after 72 hrs by MTT assay relative to control. The class given is functional. To be noted: DU-145, 72 h, read-out: GI. The gist of the method:
as §1

Test [19] has as its system A-431. Nature of the test: Cytotoxicity against human A431 cells assessed as growth inhibition at 25 uM after 72 hrs by MTT assay relative to control. To be noted: A-431, 72 h, read-out: GI. It is filed as functional. The gist of the method:
as §1

A short description of test [20]: Cytotoxicity against human H460 cells assessed as growth inhibition at 25 uM after 72 hrs by MTT assay relative to control. To be noted: NCI-H460, 72 h, read-out: GI. It is filed as functional. The gist of the method:
as §1

The test system of test [21] is A2780. Nature of the test: Cytotoxicity against human A2780 cells assessed as growth inhibition at 25 uM after 72 hrs by MTT assay relative to control. To be noted: A2780, 72 h, read-out: GI. It is filed as functional. The gist of the method:
as §1

For test [22], the system named is MCF7. Nature of the test: Cytotoxicity against human MCF7 cells assessed as growth inhibition at 25 uM after 72 hrs by MTT assay relative to control. It is filed as functional. As to conditions: MCF7, 72 h, read-out: GI. The gist of the method:
as §1

The test system of test [23] is SW480. Nature of the test: Cytotoxicity against human SW480 cells assessed as growth inhibition at 25 uM after 72 hrs by MTT assay relative to control. The class given is functional. As to conditions: SW480, 72 h, read-out: GI. The gist of the method: as §1
Test [24] relates to HT-29. Nature of the test: Cytotoxicity against human HT-29 cells assessed as growth inhibition at 25 uM after 72 hrs by MTT assay relative to control. The class given is functional. As to conditions: HT-29, 72 h, read-out: GI. In a few lines:
as §1

Some results are limits rather than exact numbers.

In the case of `O=C(NCc1ccc(Cl)c(Cl)c1)c1cc(Br)c(Br)[nH]1`, the GI50 (as a rule, the concentration that inhibits growth by half) came to 27 µM in [1]; 17 µM in [2]; 18 µM in test [3]; 17 µM in [4]; 24 µM in [5]; 20 µM in the test with DU-145 [6]. Besides, the GI50 amounted to 19 µM in test [7]; 20 µM with A-431 [8]; 15 µM with A2780 [9]; 12 µM with MCF7 [10]; 33 µM in the test with SW480 [11]; 17 µM in the test on HT-29 [12]. For the same compound, the inhibition of growth at 25 µM came out at 55% in [13]; 84% in test [14]; 77% in [15]; 70% in test [16]; 44% in test [17]; 66% in the test with DU-145 [18]. The inhibition of growth at 25 µM with A-431 [19] is 57%; in test [20], 66%; in the test on A2780 [21] it was 90%; in the test on MCF7 [22], more than 100%; in the test on SW480 [23] it was 22%; in the test on HT-29 [24] it was 77%.

On to `O=C(NCCc1ccc(O)cc1)c1cc(Br)c(Br)[nH]1`, for which the concentration for 50% growth inhibition (GI50) in test [1] was more than 50 µM; in test [2] it was 23 µM; in [3], 30 µM; in [4], 43 µM; in [5] it was 16 µM; in the test with DU-145 [6], more than 50 µM. Besides, the GI50 in [7] is 39 µM; in the test on A-431 [8], 20 µM; with A2780 [9], 11 µM; in the test with MCF7 [10] it was 12 µM; with SW480 [11], more than 50 µM; in the test on HT-29 [12], 28 µM. Also, the inhibition of growth at 25 µM was less than 0% in test [13]; 46% in [14]; 20% in test [15]; 44% in test [16]; 101% in test [17]; 3% with DU-145 [18]. The inhibition of growth at 25 µM was 68% in the test on A-431 [19]; 11% in test [20]; 90% in the test on A2780 [21]; 81% with MCF7 [22]; less than 0% with SW480 [23]; 48% in the test with HT-29 [24].

On to `O=C(NCC(c1ccccc1)c1ccccc1)c1cc(Br)c(Br)[nH]1`, for which the GI50 was determined as 36 µM in [1]; 11 µM in test [2]; 27 µM in test [3]; 18 µM in test [4]; 16 µM in test [5]; 21 µM in the test with DU-145 [6]. Besides, the GI50 in test [7] turned out to be 18 µM; in the test with A-431 [8], 19 µM; with A2780 [9], 13 µM; in the test on MCF7 [10] it was 10 µM; in the test with SW480 [11], 34 µM; in the test with HT-29 [12] it was 16 µM. The inhibition of growth at 25 µM in [13] is 48%; in [14], 80%; in [15], 69%; in test [16] it was 56%; in test [17] it was more than 100%; in the test with DU-145 [18] it was 56%. Moreover, the inhibition of growth at 25 µM with A-431 [19] was 56%; in [20], 67%; in the test on A2780 [21], 94%; in the test on MCF7 [22], more than 100%; in the test on SW480 [23], 33%; with HT-29 [24] it was 82%.

As to `Nc1ncc(/C=C/CNC(=O)c2cc(Br)c(Br)[nH]2)[nH]1` [OROIDIN], the GI50 (in [1]; in test [2]; in [3]; in test [4]; in test [5]; in the test with DU-145 [6]) was more than 50 µM each time. The GI50 in [7] was more than 50 µM; with A-431 [8] it was more than 50 µM; in the test on A2780 [9], 24 µM; in the test with MCF7 [10], 42 µM; in the test with SW480 [11], more than 50 µM; with HT-29 [12] it was more than 50 µM. The inhibition of growth at 25 µM in test [13] was 3%; in test [14], 15%; in test [15], 21%; in test [16], less than 0%; in test [17] it was 6%; with DU-145 [18], 23%. In addition, the inhibition of growth at 25 µM in the test with A-431 [19] came out at 6%; in [20], 7%; in the test with A2780 [21], 51%; in the test on MCF7 [22], 27%; with SW480 [23], 8%; with HT-29 [24] it was 31%.

`O=C(NCc1ccc(Cl)cc1)c1cc(Br)c(Br)[nH]1`: the GI50 came out at 34 µM in [1]; 16 µM in test [2]; 28 µM in [3]; 22 µM in test [4]; 32 µM in test [5]; 27 µM in the test on DU-145 [6]. The GI50 came out at 28 µM in test [7]; 24 µM with A-431 [8]; 13 µM in the test on A2780 [9]; 14 µM in the test with MCF7 [10]; 36 µM with SW480 [11]; 13 µM in the test on HT-29 [12]. In addition, the inhibition of growth at 25 µM in test [13] is 30%; in test [14], 79%; in [15], 63%; in test [16], 42%; in test [17], 24%; in the test on DU-145 [18] it was 40%. Also, the inhibition of growth at 25 µM in the test with A-431 [19] was 37%; in [20] it was 57%; with A2780 [21], 86%; in the test on MCF7 [22], more than 100%; with SW480 [23] it was 11%; with HT-29 [24], 95%.

Regarding `O=C(NCc1ccc(-c2ccccc2)cc1)c1ccc[nH]1`, the GI50 in test [1] was 11 µM; in [2], 21 µM; in test [3] it was more than 50 µM; in test [4], 6.5 µM; in [5] it was 11 µM; with DU-145 [6], 6.5 µM. The GI50 in [7] is more than 50 µM; in the test with A-431 [8], 5.8 µM; with A2780 [9], 11 µM; in the test with MCF7 [10], 5.7 µM; with SW480 [11], 4.3 µM; in the test with HT-29 [12], 4.3 µM. The inhibition of growth at 25 µM in test [13] came to 77%; in test [14], 53%; in test [15], 74%; in test [16], 33%; in test [17] it was 72%; in the test on DU-145 [18], 87%. Further, the inhibition of growth at 25 µM stood at 81% with A-431 [19]; 59% in test [20]; 58% in the test with A2780 [21]; 79% with MCF7 [22]; 93% with SW480 [23]; 78% in the test with HT-29 [24].

For the origin of these results see ChEMBL document CHEMBL3112444, “Synthesis and anticancer activity of focused compound libraries from the natural product lead, oroidin” (2014).
